From ChEMBL document CHEMBL1154123, “Targeted isolation and structure elucidation of stilbene glycosides from the bark of Lysidice brevicalyx Wei guided by biological and chemical screening” (J Nat Prod, 2008) come the findings set out here.

Assay [1] in a line: Antioxidant activity against ferrous ion-induced lipid peroxidation in liver microsomes assessed as inhibition rate at 100 uM by TBA method in presence of cysteine. The assay is classed as functional. Also noted: scale not given: the % may be the effect or the level left. To be noted: Microsome. The gist of the method:
(§1)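 Liver microsomal protein (1.0 mg in 1 mL 0.1 M PBS, pH 7.4) incubated with […] cysteine and test sample at 37 °C for 15 min; peroxidation initiated with 0.05 mM FeSO4. Stopped with 20% trichloroacetic acid, centrifuged, supernatant heated with 0.67% TBA 10 min at 100 °C. MDA read at 532 nm; inhibition rate calculated against Fe2+-cysteine and solvent-only controls. Vitamin E positive control.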

Assay [2] is described as follows: Antioxidant activity against ferrous ion-induced lipid peroxidation in liver microsomes assessed as inhibition rate at 10 uM by TBA method in presence of cysteine. Also noted: scale not given: the % may be the effect or the level left. It is filed as functional. As to conditions: Microsome. The gist of the method: as §1
Background: Microsomes from liver hold many membrane-bound enzymes, among them those of drug oxidation.

As to `Oc1ccc(/C=C/c2cc(O)cc(O[C@@H]3O[C@H](CO[C@@H]4OC[C@@H](O)[C@H](O)[C@H]4O)[C@@H](O)[C@H](O)[C@H]3O)c2)cc1`, the Activity in assay [1] was 21%; in assay [2] it was 4%.

Turning to `C[C@@H]1O[C@@H](O[C@H]2[C@H](Oc3cc(O)cc(/C=C\c4ccc(O)cc4)c3)O[C@H](CO)[C@@H](O)[C@@H]2O)[C@H](O)[C@H](O)[C@H]1O`, the Activity stood at 10% in assay [1] and 11% in assay [2].

Turning to `C[C@@H]1O[C@@H](OC[C@H]2O[C@@H](Oc3cc(O)cc(/C=C/c4ccc(O)cc4)c3)[C@H](O[C@@H]3O[C@@H](C)[C@H](O)[C@@H](O)[C@H]3O)[C@@H](O)[C@@H]2O)[C@H](O)[C@H](O)[C@H]1O`, the Activity in assay [1] was 39%; in assay [2], 5%.

For the molecule `OC[C@H]1O[C@@H](O[C@H]2[C@H](Oc3cc(O)cc(/C=C/c4ccc(O)cc4)c3)OC[C@@H](O)[C@@H]2O)[C@H](O)[C@@H](O)[C@@H]1O`, the Activity in assay [1] is 29%; in assay [2], 5%.

In the case of `C[C@@H]1O[C@@H](OC[C@H]2O[C@@H](Oc3cc(O)cc(/C=C/c4ccc(O)cc4)c3)[C@H](O)[C@@H](O)[C@@H]2O)[C@H](O)[C@H](O)[C@H]1O`, the Activity in assay [1] was 31%; in assay [2] it was 11%.

As to `C[C@@H]1O[C@@H](O[C@H]2[C@H](Oc3cc(O)cc(/C=C/c4ccc(O)cc4)c3)O[C@H](CO)[C@@H](O)[C@@H]2O)[C@H](O)[C@H](O)[C@H]1O`, the Activity was found to be 39% in assay [1] and 9% in assay [2].

In the case of `C[C@@H]1O[C@@H](O[C@H]2[C@H](Oc3cc(O)cc(/C=C/c4ccc(O)cc4)c3)OC[C@@H](O)[C@@H]2O)[C@H](O)[C@H](O)[C@H]1O`, the Activity in assay [1] came to 67%; in assay [2], 6%.

On to `C[C@@H]1O[C@@H](OC[C@H]2O[C@@H](Oc3cc(O)cc(/C=C\c4ccc(O)cc4)c3)[C@H](O)[C@@H](O)[C@@H]2O)[C@H](O)[C@H](O)[C@H]1O`, for which the results for the Activity in assay [1] and in assay [2] were 15% and 0%, respectively.

As for `COc1ccc(CCN(C)CCCC(C#N)(c2ccc(OC)c(OC)c2)C(C)C)cc1OC` (configuration not stated), the Activity in assay [1] stood at 81%; in assay [2] it was 33%.

`OC[C@H]1O[C@@H](Oc2cc(O)cc(/C=C/c3ccc(O)cc3)c2)[C@H](O)[C@@H](O)[C@@H]1O`: the Activity was determined as 100% in assay [1] and 29% in assay [2].

Regarding `C[C@@H]1O[C@@H](OC[C@H]2O[C@@H](Oc3cc(O)cc(/C=C\c4ccc(O)cc4)c3)[C@H](O[C@@H]3O[C@@H](C)[C@H](O)[C@@H](O)[C@H]3O)[C@@H](O)[C@@H]2O)[C@H](O)[C@H](O)[C@H]1O`, the Activity in assay [1] is 25%; in assay [2], 8%.
